Test results: ChEMBL document CHEMBL4049426, “Identification of the Clinical Candidate (R)-(1-(4-Fluorophenyl)-6-((1-methyl-1H-pyrazol-4-yl)sulfonyl)-4,4a,5,6,7,8-hexahydro-1H-pyrazolo[3,4-g]isoquinolin-4a-yl)(4-(trifluoromethyl)pyridin-2-yl)methanone (CORT125134): A Selective Glucocorticoid Receptor (GR) Antagonist” (J Med Chem, 2017)
Calls of active or inactive are those of the source. The rule behind the calls is not given here.

Tests used:
Cytochrome P450 2B6 [1] = target: T1, Cytochrome P450 2B6 (Homo sapiens, UniProt P20813); experiment: Time-dependent inhibition of CYP2B6 (unknown origin); format: ADME
T1 sequence (P20813 whole entry): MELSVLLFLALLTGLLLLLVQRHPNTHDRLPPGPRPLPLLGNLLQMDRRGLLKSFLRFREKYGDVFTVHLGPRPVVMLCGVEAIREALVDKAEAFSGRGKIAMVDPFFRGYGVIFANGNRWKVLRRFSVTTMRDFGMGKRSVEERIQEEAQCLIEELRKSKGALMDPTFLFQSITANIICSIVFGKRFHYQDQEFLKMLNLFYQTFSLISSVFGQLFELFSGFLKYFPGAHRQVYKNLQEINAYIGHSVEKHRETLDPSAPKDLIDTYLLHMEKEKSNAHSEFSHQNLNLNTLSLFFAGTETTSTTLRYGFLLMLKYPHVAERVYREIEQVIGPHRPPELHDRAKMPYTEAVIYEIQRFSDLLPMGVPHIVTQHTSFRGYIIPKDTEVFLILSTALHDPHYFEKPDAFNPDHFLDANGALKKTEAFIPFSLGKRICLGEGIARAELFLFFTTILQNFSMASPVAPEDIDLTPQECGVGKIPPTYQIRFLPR

Rattus norvegicus = experiment: In vivo antagonist activity at glucocorticoid receptor in Sprague-Dawley rat assessed as reduction in cortisone-induced plasma glucose levels at 7.5 mg/kg, po bid via gavage for 6 days pretreated for 12 hrs followed by cortisone 21-acetate treatment measured 24 hrs after last cortisone 21-acetate treatment; format: functional, organism-based
In short: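 Male Sprague Dawley rats (200-250 g) got vehicle daily for a 3-day baseline, then groups of eight were dosed. Test agent was suspended in DMSO:Tween 80:0.5% HPMC (10:0.1:89.9) and given by oral gavage twice daily for 6 days. Cortisone 21-acetate was given at 30 mg/kg s.c. once daily in 1% methylcellulose. Tail-vein blood was taken 24 h after the last cortisone dose (12 h after the last test dose). Glucose was read with a clinical reagent and insulin by rat ELISA.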

[2] = Oral bioavailability in monkey plasma at 20 mg/kg measured up to 24 hrs by LC/MS analysis; format: ADME, organism-based, Macaca mulatta; details: rhesus monkey
In short: (§1)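 Monkey i.v./p.o. study: oral 20mg/kg in 10% DMSO, 0.1% Tween 80, 0.5% hydroxypropylmethylcellulose in water; i.v. dose 1mg/kg.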

Cytochrome P450 2C9 = Cytochrome P450 2C9 (Homo sapiens, UniProt P11712); experiment: Inhibition of CYP2C9 (unknown origin); format: ADME
Chain of Cytochrome P450 2C9 (P11712 whole entry): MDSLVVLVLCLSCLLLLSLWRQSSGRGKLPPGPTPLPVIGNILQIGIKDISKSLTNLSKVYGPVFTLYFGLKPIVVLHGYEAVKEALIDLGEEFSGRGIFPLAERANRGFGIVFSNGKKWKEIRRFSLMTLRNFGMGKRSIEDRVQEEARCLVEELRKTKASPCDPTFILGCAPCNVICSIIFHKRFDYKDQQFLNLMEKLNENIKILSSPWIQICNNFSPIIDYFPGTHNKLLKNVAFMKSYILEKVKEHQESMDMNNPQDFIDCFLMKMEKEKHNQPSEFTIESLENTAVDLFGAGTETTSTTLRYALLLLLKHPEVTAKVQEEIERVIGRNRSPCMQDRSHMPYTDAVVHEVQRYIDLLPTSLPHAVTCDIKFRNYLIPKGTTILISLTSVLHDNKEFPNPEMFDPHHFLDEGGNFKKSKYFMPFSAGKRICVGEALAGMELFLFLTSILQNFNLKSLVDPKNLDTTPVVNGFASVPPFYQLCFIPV

Cytochrome P450 2D6 [3] = target: T2, Cytochrome P450 2D6 (Homo sapiens, UniProt P10635); experiment: Inhibition of CYP2D6 (unknown origin); format: ADME
T2 sequence (P10635 whole entry): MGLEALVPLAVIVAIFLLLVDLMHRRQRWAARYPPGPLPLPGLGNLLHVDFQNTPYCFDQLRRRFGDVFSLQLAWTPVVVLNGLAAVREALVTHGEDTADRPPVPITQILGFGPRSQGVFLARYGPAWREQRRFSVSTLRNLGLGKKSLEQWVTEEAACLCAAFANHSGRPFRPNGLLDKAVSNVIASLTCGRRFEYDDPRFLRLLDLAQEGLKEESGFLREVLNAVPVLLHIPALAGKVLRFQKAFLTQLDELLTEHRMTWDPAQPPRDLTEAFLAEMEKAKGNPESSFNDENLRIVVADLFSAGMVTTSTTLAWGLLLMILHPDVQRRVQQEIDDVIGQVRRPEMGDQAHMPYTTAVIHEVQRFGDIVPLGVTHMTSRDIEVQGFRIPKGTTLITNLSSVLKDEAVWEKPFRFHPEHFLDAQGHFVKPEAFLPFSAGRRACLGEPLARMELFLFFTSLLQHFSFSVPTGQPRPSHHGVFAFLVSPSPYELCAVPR

[4] = AUC in Sprague-Dawley CD-1 rat plasma at 3 mg/kg, po administered as cassette dose via gavage measured up to 24 hrs by LC/MS analysis; format: ADME, organism-based; set-up: time < 24 hr, dose 3 mg/kg, route oral
In short: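 Three male Sprague Dawley CD-1 rats (220-250g) with jugular vein catheters; three test compounds plus a reference dosed together by oral gavage, 3mg/kg each, in DMSO:0.5% methylcellulose 10:90 (0.6mg/mL per compound), 5mL/kg. Plasma sampled pre-dose and at 0.25, 0.5, 1, 2, 4, 6, 8, 24 h; LC/MS.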

Glucocorticoid receptor = target: T3, Glucocorticoid receptor (Rattus norvegicus, UniProt P06536); experiment: (§2) Antagonist activity at rat glucocorticoid receptor in primary hepatocytes assessed as dexamethasone-induced tyrosine amino transferase activity preincubated for 30 mins followed by dexamethasone addition measured after 20 hrs; format: cell-based
T3 sequence (P06536 whole entry): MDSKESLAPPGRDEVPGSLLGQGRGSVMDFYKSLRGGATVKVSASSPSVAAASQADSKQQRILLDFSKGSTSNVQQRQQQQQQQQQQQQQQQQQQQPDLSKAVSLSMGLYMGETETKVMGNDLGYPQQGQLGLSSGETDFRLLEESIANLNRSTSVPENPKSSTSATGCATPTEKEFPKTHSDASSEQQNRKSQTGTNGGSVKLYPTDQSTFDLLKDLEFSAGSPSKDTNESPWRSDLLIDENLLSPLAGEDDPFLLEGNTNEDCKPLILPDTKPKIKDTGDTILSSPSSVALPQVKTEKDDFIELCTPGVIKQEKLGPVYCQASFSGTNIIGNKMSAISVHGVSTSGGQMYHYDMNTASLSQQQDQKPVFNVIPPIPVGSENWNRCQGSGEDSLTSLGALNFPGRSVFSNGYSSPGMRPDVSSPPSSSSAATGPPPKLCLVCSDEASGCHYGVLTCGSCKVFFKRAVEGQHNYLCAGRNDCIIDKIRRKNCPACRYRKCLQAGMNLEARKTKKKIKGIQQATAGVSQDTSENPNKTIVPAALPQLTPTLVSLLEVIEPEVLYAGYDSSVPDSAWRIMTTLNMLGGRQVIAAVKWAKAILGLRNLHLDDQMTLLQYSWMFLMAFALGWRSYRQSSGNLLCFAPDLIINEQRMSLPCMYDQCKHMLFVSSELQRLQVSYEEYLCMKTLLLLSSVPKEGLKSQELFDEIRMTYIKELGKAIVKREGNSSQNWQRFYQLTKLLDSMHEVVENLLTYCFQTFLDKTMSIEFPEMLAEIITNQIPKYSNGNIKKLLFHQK

[5] = target: T4, Glucocorticoid receptor (Rattus norvegicus) (UniProt P06536); experiment: as §2; format: cell-based
T4 sequence (whole entry): T3 sequence (P06536 whole entry)

Cytochrome P450 1A2 = target: T5, Cytochrome P450 1A2 (Homo sapiens, UniProt P05177); experiment: Time-dependent inhibition of CYP1A2 (unknown origin); format: ADME
T5 sequence (P05177 whole entry): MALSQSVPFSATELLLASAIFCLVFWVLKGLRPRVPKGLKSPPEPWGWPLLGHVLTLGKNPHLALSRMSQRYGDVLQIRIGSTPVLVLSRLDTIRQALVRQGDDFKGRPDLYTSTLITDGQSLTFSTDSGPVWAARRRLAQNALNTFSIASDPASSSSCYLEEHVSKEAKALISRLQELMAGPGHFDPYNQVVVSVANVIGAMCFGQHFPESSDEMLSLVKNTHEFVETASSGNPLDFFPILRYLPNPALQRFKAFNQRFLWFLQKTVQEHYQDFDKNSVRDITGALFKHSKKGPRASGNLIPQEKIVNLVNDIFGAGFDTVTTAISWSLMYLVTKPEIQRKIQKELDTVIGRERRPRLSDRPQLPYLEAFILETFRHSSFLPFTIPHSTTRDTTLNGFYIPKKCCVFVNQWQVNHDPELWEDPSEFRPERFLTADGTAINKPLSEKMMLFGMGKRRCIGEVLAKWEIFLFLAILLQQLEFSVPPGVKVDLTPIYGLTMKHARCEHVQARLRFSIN

Cytochrome P450 2D6 [6] = target: T2, Cytochrome P450 2D6; experiment: Time-dependent inhibition of CYP2D6 (unknown origin); format: ADME
Cytochrome P450 3A5 = Cytochrome P450 3A5 (Homo sapiens, UniProt P20815); experiment: Time-dependent inhibition of CYP3A5 (unknown origin); format: ADME
Chain of Cytochrome P450 3A5 (P20815 whole entry): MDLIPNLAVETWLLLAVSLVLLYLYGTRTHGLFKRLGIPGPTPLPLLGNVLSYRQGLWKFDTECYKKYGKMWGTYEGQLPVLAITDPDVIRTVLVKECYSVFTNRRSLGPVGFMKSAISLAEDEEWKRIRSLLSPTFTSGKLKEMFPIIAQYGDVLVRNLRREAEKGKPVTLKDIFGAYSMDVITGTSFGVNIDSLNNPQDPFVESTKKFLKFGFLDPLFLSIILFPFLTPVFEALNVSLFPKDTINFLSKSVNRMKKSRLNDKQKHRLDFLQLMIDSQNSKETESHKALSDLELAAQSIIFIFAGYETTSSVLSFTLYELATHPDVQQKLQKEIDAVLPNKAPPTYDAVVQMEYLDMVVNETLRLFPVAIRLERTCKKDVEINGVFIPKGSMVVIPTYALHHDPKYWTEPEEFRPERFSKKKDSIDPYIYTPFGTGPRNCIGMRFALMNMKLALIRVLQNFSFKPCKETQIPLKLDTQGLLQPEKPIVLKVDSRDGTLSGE

Cytochrome P450 2B6 [7] = target: T1, Cytochrome P450 2B6; experiment: Inhibition of CYP2B6 (unknown origin); format: ADME
[8] = Cmax in monkey plasma at 20 mg/kg, po measured up to 24 hrs by LC/MS analysis; format: ADME, organism-based, Macaca mulatta; set-up: dose 20 mg/kg, route oral; details: rhesus monkey; in short: as §1

Cn1cc(S(=O)(=O)N2CCC3=Cc4c(cnn4-c4ccc(F)cc4)C[C@]3(C(=O)c3cc(C(F)(F)F)ccn3)C2)cn1 [RELACORILANT]
TDI (Cytochrome P450 2B6 [1]): Not Active
inhibition (Rattus norvegicus): Active
bioavailability [2]: 88%
IC50 (Cytochrome P450 2C9): 2000 nM
IC50 (Cytochrome P450 2D6 [3]): 9000 nM
AUC at 24 h [4]: 1220 ng·h/mL
Ki (Glucocorticoid receptor): 12 nM
Imax [5]: 54.2%
TDI (Cytochrome P450 1A2): Not Active
TDI (Cytochrome P450 2D6 [6]): Not Active
TDI (Cytochrome P450 3A5): Not Active
IC50 (Cytochrome P450 2B6 [7]): > 10000 nM
Cmax [8]: 1140 ng/mL
